The results in this text go back to ChEMBL document CHEMBL4513216, “Probing the Open Global Health Chemical Diversity Library for Multistage-Active Starting Points for Next-Generation Antimalarials” (ACS Infect Dis, 2020).

The data set is described as follows: Toxicity liver stage against HepG2, at 10uM. The data set is classed as cell-based. Details: test concentration 10 uM, cell line HepG2-A16-CD81EGFP. The following applies: human, HepG2-A16-CD81EGFP cells; read-out: INHIBITION
An outline of the steps:
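Uninfected HepG2-A16-CD81EGFP cells, 3 × 10^3 per well, 1536-well, plated on prespotted compound at 10 μM final, parasite-free screening media added to match infected plates; puromycin 10 μM positive, DMSO 0.5% negative; run in parallel with 48 h PbLuc assay at 37 °C, 5% CO2; viability by CellTiter-Glo luminescence, normalized to controls.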
`CNS(=O)(=O)CC(=O)NCc1cc2c(s1)CCC(C)(C)C2`: the cytotoxicity at 10 µM turned out to be 3.15%.
Then `O=C(c1nc(=O)[nH][nH]1)N1CCCCCC1`, with 14.1%.
Consider `O=C1CCCN1CC1CN(C(=O)N2CCOCC2)Cc2nccn2C1` (configuration not stated), for which the cytotoxicity at 10 µM was -1.05%.
As for `COc1ccc(Cl)cc1-c1nc(N)nc(N(C)C)n1`, the cytotoxicity at 10 µM was -4.01%.
On to `CC(=O)N1CCC2(CCN(Cc3ccc(Cl)c(C(F)(F)F)c3)CC2)C1`, for which the cytotoxicity at 10 µM is -81.9%.
For `CC(C)CCN1CCC2(CCCN(c3nncs3)C2)C1` (configuration not stated), the cytotoxicity at 10 µM was -139%.
With `C1CC(NCc2nc(C3CC3)no2)CN(Cc2noc(C3CC3)n2)C1` (configuration not stated), the cytotoxicity at 10 µM is -8.65%.
Turning to `c1ncn(CC2CCCN2Cc2csc(C3CCCCC3)n2)n1` (configuration not stated), the cytotoxicity at 10 µM was found to be 1.77%.
As to `COCC1c2c(cnn2C)CCN1Cc1cccc(C)c1` (configuration not stated), the cytotoxicity at 10 µM was 0.951%.
On to `O=C(O)c1ccnc(-c2ccnc(NCCc3ccc(F)cc3)n2)c1`, for which the cytotoxicity at 10 µM was determined as 1.74%.
Consider `Cc1n[nH]c(C2CN(C(=O)c3csnn3)CCO2)n1` (configuration not stated), for which the cytotoxicity at 10 µM stood at 2.74%.
Then `CNC(=O)C(C)S(=O)(=O)Cc1csc(-c2cccs2)n1` (configuration not stated), with -11.9%; and `CCOCC(=O)N1CCC(Cc2nnc(SC)n2C)CC1`, with -53%.
The figure for `Cc1ccc2oc(CN3CCC(C(=O)O)(n4ccnc4)CC3)c(C)c2c1` is -9.06%.
Regarding `COc1ccc(S(=O)(=O)N2CCc3ccc(F)cc32)cc1C(=O)O`, the cytotoxicity at 10 µM was -11.4%.
On to `O=C(Cn1cccn1)N1CCC(Oc2cnccn2)CC1`, for which the cytotoxicity at 10 µM was determined as 7.11%.
`CCCN(Cc1ccccc1)Cn1nc(C)c2c(C)onc2c1=O`: the cytotoxicity at 10 µM was -9.98%.
Then `COCCN1CCN(c2ccc(CN(C)C)cn2)CC1`, with -7.41%.
Consider `Cc1nc(C)n(C2CCCN(C(=O)CCCOc3ccccc3)C2)n1` (configuration not stated), for which the cytotoxicity at 10 µM is -12.7%.
Turning to `COCCC(=O)NCC1COc2cc(OC)ccc2C1` (configuration not stated), the cytotoxicity at 10 µM was determined as 0.0723%.
Then `Fc1ccc(OCc2nnc([C@H]3CCN(Cc4ccncc4)C3)o2)cc1`, with -1.81%; and `Cc1nsc(N2CCCN(C(=O)NCc3cccnc3)CC2)n1`, with -0.555%.
Then `Cc1cnc(C(=O)Nc2cc(F)ccc2OCC2CCCO2)cn1` (configuration not stated), with -4.83%.
For the compound `c1ccc(CN2C[C@H]3CCC[C@@]3(COCC3CCOCC3)C2)nc1`, the cytotoxicity at 10 µM was 1.49%.
For `Cc1csc(CNc2cnn(C(C)C)c2)n1`, the cytotoxicity at 10 µM is 9.45%.
The figure for `O=C(NC1CC1)c1cc(Cl)ccc1-n1cnnn1` is 3.73%; for `Cc1cc(CN(C)C(=O)c2ccc(F)cc2Br)no1` it is 0.864%; for `Cn1cc(N2CCC3(CCN(C(=O)[C@H]4CCCO4)C3)C2=O)cn1` (some centres not stated) it is 0.893%.
The figure for `COC(=O)CC(C1=Cc2ccccc2OC1)c1oc(C)cc(=O)c1O` (configuration not stated) is -8.51%.
Then `O=C(Nc1cccnc1)N1CCC(n2ccc(C(F)(F)F)n2)CC1`, with -6.08%; and `CCS(=O)(=O)NCCNc1cc(-n2cccc2)ncn1`, with -3.5%.
Turning to `O=C(CC1COCCN1)NCCc1nc(-c2ccccn2)no1` (configuration not stated), the cytotoxicity at 10 µM was -0.849%.
On to `CCN(C(=O)CN1CCC(c2cc3ccccc3[nH]2)CC1)C1CC1`, for which the cytotoxicity at 10 µM came out at 0.99%.
The figure for `CC(=O)N1CCN(c2ccnc(C)n2)CC(COc2ccccc2)C1` (configuration not stated) is -6.16%; for `CCS(=O)(=O)CCNC(=O)NCc1ccccc1-n1cccn1` it is 4.87%.
Then `COC[C@]12COC[C@H]1CN(S(=O)(=O)c1cccnc1)C2`, with -0.975%; and `CNc1ncc(CN(C)Cc2cc(O)c3cc(C)cc(C)c3n2)cn1`, with -13.9%; and `Cc1ccc(NC2CCN(C(=O)c3c(C)nn(C)c3Cl)CC2)nn1`, with -11.6%.
`Cc1c(C(=O)NCCC(=O)N2CCOCC2)sc2ccc(F)cc12`: the cytotoxicity at 10 µM was found to be 4.5%.
Turning to `CCCc1cnc(C)nc1N1CCC(Cn2cc(C(C)O)nn2)CC1` (configuration not stated), the cytotoxicity at 10 µM was 1.92%.
Consider `CCCn1cc(-c2cc(-c3cc(CC)n[nH]3)c(C#N)c(N)n2)c(C)n1`, for which the cytotoxicity at 10 µM was -6.7%.
On to `Cc1cc(NC(=O)CN2CCC(N(C)Cc3ncc(C)o3)C2)n(C)n1` (configuration not stated), for which the cytotoxicity at 10 µM was -6.49%.
As to `CCN1CCC2(CC1)CC(NC(=O)NC)c1cc(C)ccc12` (configuration not stated), the cytotoxicity at 10 µM was -6.01%.
With `CCOCCCNC(=O)C(C)n1cc(Br)cn1` (configuration not stated), the cytotoxicity at 10 µM is -4.24%.
In the case of `O=C(Cc1ccc2c(c1)CCO2)N1CCN(c2nccs2)CC1`, the cytotoxicity at 10 µM was -10.7%.
In the case of `CCOC(=O)c1n[nH]cc1CN1CCOC(Cc2ccc(OC)cc2)C1` (configuration not stated), the cytotoxicity at 10 µM is -0.734%.
Then `CCS(=O)(=O)N1CCC2(CC1)CN(CC1CCOC1)c1ccccc12` (configuration not stated), with -85.9%; and `Cc1nnsc1CN1C[C@@H]2CC[C@H]1CN(Cc1ccccn1)C2`, with -3.56%.
Turning to `CN(Cc1nncn1C)C(=O)c1cc(COc2ccccc2F)[nH]n1`, the cytotoxicity at 10 µM came out at 2.14%.
The figure for `Cc1cnccc1-c1cnn(CCNC(=O)c2cccnc2)c1C1CC1` is 4.34%; for `O=C(Nc1cccc2c1CCCC2)c1cccnc1N1CCCNCC1` it is 6.84%.
The figure for `O=C(NC1CC1)c1cc2c(s1)CCN2C(=O)C1CC1` is 6.17%; for `COCC(C)(C)NS(=O)(=O)C1CS(=O)(=O)c2ccccc21` (configuration not stated) it is 4.22%; for `Cc1noc(C(C)Nc2ccc(N3CCOCC3)cc2C)n1` (configuration not stated) it is -3.92%.
Then `CN(C)C(=O)CC1CC2(CCN(Cc3ccoc3)CC2)c2ccccc21` (configuration not stated), with -10.1%; and `Cc1cccc(CN2C[C@@H](NC(=O)C3CC3)[C@H]3OCCC[C@H]32)n1`, with 7.8%.
For `CC1=NN(CC(=O)N2CC[C@@H]3[C@@H](CCC(=O)N3CC(C)C)C2)CC1`, the cytotoxicity at 10 µM worked out at 0.88%.
For `Cc1cc(NC(=O)CN2CCOC(Cn3nc(C)cc3C)C2)n(C)n1` (configuration not stated), the cytotoxicity at 10 µM is -7.91%.
As to `CCC(O)CN1CCN(C(=O)Cc2c(C)nc(C)[nH]c2=O)CC1` (configuration not stated), the cytotoxicity at 10 µM is -19.3%.
Then `O=C(CN1CCCCC1)NCc1cccnc1-n1cnc2ccccc21`, with 0.522%; and `Cc1nc(C)c(CC(=O)NCc2ccc(F)cc2)s1`, with 8.05%.
Consider `COC(=O)N1CCC(CNS(=O)(=O)c2cnn(C)c2)CC1`, for which the cytotoxicity at 10 µM was -9.03%.
Then `O=C(c1ccc2cccc(F)c2n1)N1CCN(CCn2cncn2)CC1`, with 7.02%.
The figure for `Cc1cccc(CN2CC[C@H]3[C@H]2CCN3Cc2cnn(C)c2)n1` is 8.67%; for `CCn1cnnc1Cc1nc2c([nH]1)CC(c1ccc(Cl)cc1)CNC2=O` (configuration not stated) it is -48.9%.
Consider `CC(=O)N1C[C@H]2CCCN(Cc3ccc(C)o3)[C@H]2C1`, for which the cytotoxicity at 10 µM was -1.36%.
With `CCCN1CCN(C(=O)CCn2cccc2)CC1`, the cytotoxicity at 10 µM worked out at 6.14%.
Turning to `c1cncc(-c2c[nH]c([C@@H]3COCCN3Cc3ccncc3)n2)c1`, the cytotoxicity at 10 µM amounted to 3.25%.
With `CO[C@@H]1CCN(Cc2cnn(C)c2)[C@@H]2CN(Cc3ccco3)C[C@@H]21`, the cytotoxicity at 10 µM was -12.5%.
The figure for `CN1CCCCCC1C(=O)N1CCCN(c2ccccc2)CC1` (configuration not stated) is -6.56%; for `CC(=O)N1CCCN(C(=O)Nc2ccccc2N2CCOC2=O)CC1` it is 0.334%; for `COc1ccc(/C=C/CN2CCN(c3nccnc3C)CC2)cc1` it is -8.47%.
With `CSCC(=O)NC(Cc1ccc(C)cc1)c1ccccn1` (configuration not stated), the cytotoxicity at 10 µM was 1.23%.
Consider `Cc1nnc(N2CC[C@H](OCC3CC3)[C@@H](Cc3ccccc3)C2)s1`, for which the cytotoxicity at 10 µM is 5.25%.
Then `CNC(=O)C(C)(C)CNC(=O)Nc1ccncc1C`, with -12.1%.
Consider `COc1cccc([C@H]2CN(C(=O)c3scc4c3CCCC4)C[C@@H]2N)c1`, for which the cytotoxicity at 10 µM was -3.45%.
Then `c1cc(CN2CCSC3(CCCCC3)C2)no1`, with 0.807%; and `CC(=O)N[C@@H]1CN(c2nc(C(N)=O)cs2)C[C@H]1c1ccc(C)o1`, with -41.2%.
The figure for `COc1ccc(NC(=O)NC(C)c2nc[nH]n2)cc1` (configuration not stated) is -7.71%; for `O=C(CC(F)(F)F)N1CCc2onc(Cn3cccn3)c2C1` it is 0.635%; for `CN(C)CC(C)(C)CN1CCC(c2ccnc(-c3cccc(O)c3)c2)C1` (configuration not stated) it is 3.36%.
Then `COCC1CCN(C(=O)c2cn(Cc3ccccc3C(F)(F)F)nn2)C1` (configuration not stated), with 6.86%; and `COCC(O)CN1CCC(NC(=O)c2cscc2C)CC1` (configuration not stated), with -4.51%; and `COC(=O)N1CCCC(C(=O)NCCc2c[nH]c3cc(C)ccc23)C1` (configuration not stated), with -5.95%.
Turning to `CC(C)NC(=O)C1CN(C(=O)N(C)C)CC12CCOCC2` (configuration not stated), the cytotoxicity at 10 µM was -110%.
The figure for `O=C(Cn1ccc(=O)c2ccccc21)Nc1cnccc1O` is -4.08%; for `CS(=O)(=O)NCc1noc2c1CN(C(=O)C1CC1)CC2` it is -107%.
Turning to `COc1ccnc(NC(=O)c2cscc2C)c1`, the cytotoxicity at 10 µM was -16%.
Then `Cc1nnc(N2C[C@H](OCc3ccncc3)[C@H]3OCCC[C@H]32)s1`, with 13.6%.
Take `Cc1ccccc1NC(=O)Nc1cc(N2CCCC2)ncn1`: the cytotoxicity at 10 µM is -7.73%.
Take `CCCC(C)CS(=O)(=O)NCc1cccnc1OC` (configuration not stated): the cytotoxicity at 10 µM was -18%.
Then `Cc1nnc2n1CCN(Cc1csc(-c3ncccn3)n1)C2`, with -38.1%; and `Cc1nc(O)c2nnn(C[C@H]3CCCN3C(=O)c3ccccc3C)c2n1`, with -7.36%; and `CCC1CNCc2cc3c(OC)ccc(OC)c3nc2O1` (configuration not stated), with -4.22%.
The figure for `COc1ccc(CC(=O)N2CCC[C@@H](N)[C@@H]2c2ccccc2F)cc1` is 2.49%.
Then `Cc1nn2c(nc1=O)-c1ccccc1NC2C(=O)O` (configuration not stated), with 5.32%; and `CCCC1c2ccccc2CCN1CCS(C)(=O)=O` (configuration not stated), with -0.846%.
